Data on one molecule can be found in ChEMBL document CHEMBL4304782, “Antioxidant, Anti-inflammatory, and Neuroprotective Effects of Novel Vinyl Sulfonate Compounds as Nrf2 Activator” (ACS Med Chem Lett, 2019).

The source made the active and inactive calls. The rule behind the calls is not given here.

In data set [1] the target is T1, Nuclear factor erythroid 2-related factor 2 (Mus musculus) (UniProt Q60795).
T1 sequence (whole entry): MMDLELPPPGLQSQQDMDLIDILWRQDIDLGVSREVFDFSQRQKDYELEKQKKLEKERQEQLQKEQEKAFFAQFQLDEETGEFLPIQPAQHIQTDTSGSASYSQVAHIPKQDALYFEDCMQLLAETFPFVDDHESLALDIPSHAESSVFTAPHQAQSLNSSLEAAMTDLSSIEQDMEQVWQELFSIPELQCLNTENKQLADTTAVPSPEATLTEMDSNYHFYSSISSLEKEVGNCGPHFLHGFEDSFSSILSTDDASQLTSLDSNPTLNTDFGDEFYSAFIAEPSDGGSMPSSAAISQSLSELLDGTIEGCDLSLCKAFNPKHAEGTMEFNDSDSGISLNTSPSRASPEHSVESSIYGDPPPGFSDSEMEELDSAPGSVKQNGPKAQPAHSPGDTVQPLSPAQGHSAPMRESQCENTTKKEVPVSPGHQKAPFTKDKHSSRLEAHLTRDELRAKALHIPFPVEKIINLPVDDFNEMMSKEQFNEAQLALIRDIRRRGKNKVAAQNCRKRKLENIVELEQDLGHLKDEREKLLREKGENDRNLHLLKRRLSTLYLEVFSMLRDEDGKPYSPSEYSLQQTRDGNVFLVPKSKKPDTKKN
The data set is described as follows: Activation of Nrf2 in mouse BV-2 cells assessed as increase in HO-1 level at 0.3 to 10 uM incubated for 12 hrs by Western blot analysis relative to control. The format is cell-based. Put shortly:
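BV-2 cells treated for 12 h; HO-1, GCLM, GCLC protein by Western blot, normalized to β-actin; at least duplicate cultures, fold induction over untreated control ± SEM; paired t test.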

Data set [2] is described as follows: Cytotoxicity against mouse BV2 cells assessed as cell viability at 1 uM incubated for 6 hrs by CCK-8 assay relative to control. The data set is classed as cell-based, BV-2. The conditions noted are these: read-out: Activity. Put shortly:
(§1)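 BV-2 cells exposed to compound for 6 h, then viability measured; percent survival reported.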
On the technique in general: Tetrazolium dyes change colour on reduction, which living cells bring about.

Data set [3] is described as follows: Cytotoxicity against mouse BV2 cells assessed as cell viability at 3 uM incubated for 6 hrs by CCK-8 assay relative to control. The format is cell-based, BV-2. To be noted: read-out: Activity. The method, boiled down: as §1
Data set [4] addresses T1, Nuclear factor erythroid 2-related factor 2 (Mus musculus). As to the kind of experiment: Activation of Nrf2 in mouse BV-2 cells assessed as increase in nuclear Nrf2 level at 0.3 uM by Western blot analysis relative to control. The format is cell-based. Put shortly:
(§2)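 BV-2 microglia treated 0.3–10 μM; Nrf2 measured by Western blot in nuclear extracts and whole-cell lysates; at least duplicate cultures, averaged, expressed as fold of untreated control ± SEM; paired t test.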
In general terms: Immunoblotting shows a protein as a band on a membrane.

The target is the same in data set [5]. The data set is described as follows: Activation of Nrf2 in mouse BV-2 cells assessed as increase in nuclear Nrf2 level at 10 uM by Western blot analysis relative to control. The format is cell-based. Put shortly:
as §2

Data set [6] has the same target. As to the kind of experiment: Activation of Nrf2 in mouse BV-2 cells assessed as increase in total Nrf2 level by Western blot analysis. The format is cell-based. Put shortly: as §2
The target in data set [7] is T2, Nuclear factor erythroid 2-related factor 2 (Homo sapiens) (UniProt Q16236).
T2 sequence (whole entry): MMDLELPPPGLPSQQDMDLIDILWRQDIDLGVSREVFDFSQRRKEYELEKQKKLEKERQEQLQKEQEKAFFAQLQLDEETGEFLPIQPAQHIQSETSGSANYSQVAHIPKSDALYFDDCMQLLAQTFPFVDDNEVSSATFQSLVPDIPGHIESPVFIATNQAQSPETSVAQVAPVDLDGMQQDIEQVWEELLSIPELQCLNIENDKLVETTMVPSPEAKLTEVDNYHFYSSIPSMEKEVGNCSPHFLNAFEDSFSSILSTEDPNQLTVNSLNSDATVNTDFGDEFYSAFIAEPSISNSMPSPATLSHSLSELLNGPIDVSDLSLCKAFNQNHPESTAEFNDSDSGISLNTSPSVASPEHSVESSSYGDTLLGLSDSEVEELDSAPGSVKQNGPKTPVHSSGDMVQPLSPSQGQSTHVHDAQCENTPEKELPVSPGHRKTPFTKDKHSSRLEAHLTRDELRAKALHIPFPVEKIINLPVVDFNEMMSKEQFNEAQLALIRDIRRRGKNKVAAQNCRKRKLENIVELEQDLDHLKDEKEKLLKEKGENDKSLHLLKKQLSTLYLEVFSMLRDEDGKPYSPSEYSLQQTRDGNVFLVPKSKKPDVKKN
The data set is described as follows: Activation of Nrf2 in human SH-SY5Y cells assessed as increase in GCLM level at 0.3 to 3 uM incubated for 6 to 24 hrs by Western blot analysis relative to control. The data set is classed as cell-based. The method, boiled down:
(§3)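 SH-SY5Y neuroblastoma cells treated for 6 or 24 h, then harvested; NQO1, GCLM, GCLC protein by Western blot with β-actin loading control; at least duplicate cultures, averaged, fold of untreated control ± SEM; paired t test.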

Data set [8] has as its target T2, Nuclear factor erythroid 2-related factor 2 (Homo sapiens). The data set is described as follows: Activation of Nrf2 in human SH-SY5Y cells assessed as increase in GCLC level at 0.3 to 3 uM incubated for 6 to 24 hrs by Western blot analysis relative to control. The format is cell-based. The method, boiled down:
as §3

The subject of data set [9] is BV-2. The data set is described as follows: Antiinflammatory activity in mouse BV2 cells assessed as reduction in LPS-induced COX2 level at 1 to 10 uM incubated for 6 hrs followed by LPS stimulation for 12 hrs by Western blot analysis. The format is functional, cell-based. Put shortly:
(§4)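 BV-2 cells pretreated with compound 6 h, then stimulated with 1 μg/mL LPS for 12 h; protein and mRNA levels quantified relative to LPS-stimulated control; mean ± SD (n = 3); paired t test.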

Data set [10] relates to BV-2. The data set is described as follows: Antiinflammatory activity in mouse BV2 cells assessed as reduction in LPS-induced iNOS expression at 3 to 10 uM incubated for 6 hrs followed by LPS stimulation for 12 hrs by RT-qPCR analysis. The format is functional, cell-based. The method, boiled down:
as §4
For orientation: In qPCR the cycle at which signal appears reflects the starting amount.

In data set [11] the test system is BV-2. As to the kind of experiment: Antiinflammatory activity in mouse BV2 cells assessed as reduction in LPS-induced IL-6 production incubated for 24 hrs by ELISA. The data set is classed as functional, cell-based. The method, boiled down:
(§5)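 BV-2 cells given compound together with 1 μg/mL LPS for 24 h; mediator levels expressed relative to LPS-stimulated control ± SEM; at least duplicate cultures; paired t test.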

Data set [12] deals with BV-2. As to the kind of experiment: Antiinflammatory activity in mouse BV2 cells assessed as reduction in LPS-induced TNF-alpha production incubated for 24 hrs by ELISA. The format is functional, cell-based. The method, boiled down: as §5
Data set [13] has as its system Mus musculus. The data set is described as follows: Anti-parkinson's activity in MPTP-induced C57Bl/6 mouse model of Parkinson's disease assessed as restoration of descent time at 20 mg/kg, po administered for 3 consecutive days prior and subsequent to MPTP administration (four injections of MPTP, 2 h intervals, 20 mg/kg, i.p. injection by vertical grid test. The data set is classed as functional, organism-based. The method, boiled down: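 Mice dosed 20 mg/kg p.o. (or vehicle) for 3 consecutive days before and after MPTP (four i.p. injections, 20 mg/kg, 2 h apart); vertical grid test (turning, descent, total time) and coat-hanger scoring; n = 10–12 per group; mean ± SEM; one-way ANOVA with Tukey's test.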

In data set [14] the test system is Mus musculus. As to the kind of experiment: Protection against MPTP-induced DAergic neurotoxicity in C57B/6 mouse model of Parkinson's disease assessed as restoration of TH-positive neurons cell density in striatum at 20 mg/kg, po observed after 7 days by microscopic analysis. The data set is classed as functional, organism-based. The method, boiled down: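 MPTP mouse model with 20 mg/kg oral dosing; striatal and substantia nigra sections collected 7 days later and stained for tyrosine hydroxylase; striatal TH density and nigral TH-positive neuron counts; mean ± SEM; one-way ANOVA with Tukey's test.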

As to `COc1ccccc1OS(=O)(=O)/C=C/c1ccccc1Cl`, the fold change (FC) came out at 10.3 in data set [1]; 4 in [4]; 17.6 in data set [5]; 2.9 in [7]; 1.5 in [8]. For the same molecule, the viability at 6 h, 1 µM in data set [2] is 98%. The viability at 6 h, 3 µM in [3] was 97.6%. For the same molecule, the Activity entry in [6], in data set [11] and in [12] was “Dose-dependent effect” in each case. Further, the result in data set [9], in [10], in data set [13] and in data set [14] was Active.
